Kir21 block: inhibitors of mouse Kir2.1 inward-rectifier potassium channel; HEK293-Kir2.1, FluxOR thallium flux fluorescence; hits give low values; B-score at 10 µM; actives 0.85% (n = 310,000); Inward rectifier potassium channel 2 (Mus musculus), P35561; AID 1672, 2009;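 active = fluorescence ratio B-score at or below minus 3 SD of library scores, with starting-brightness B-score within 2 SD, cut at about -4.2 in these data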;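 note: channel flux triggered by added potassium and thallium sulfate stimulus; B-score of peak minus minimum fluorescence over baseline after thallium stimulus; more negative B-score means stronger Kir2.1 block with less thallium influx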
KCNK9 inh: KCNK9 potassium channel inhibitors, primary screen, HEK293 cells, thallium flux | FluxOR thallium flux fluorescence; hits give low values | B-score at 10 µM | actives 1.2% (n = 310,000) | AID 488922, 2010;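 active = ratio B-score over 3 SD below the library mean, with starting fluorescence within 5 SD of its mean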;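 note: negative B-score means less thallium flux so channel inhibition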
KCNK3 block: human KCNK3 channel inhibitors, primary screen, CHO cells, FluxOR thallium flux, B-score; Potassium channel subfamily K member 3 (Homo sapiens), O14649; B-score at 10 µM; actives 0.84% (n = 340,000); FluxOR fluorescence; hits give low values;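 active = B-score under library mean minus 4 SD, starting fluorescence ratio at most library mean plus 5 SD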;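 note: more negative B-score means stronger inhibition of thallium flux through KCNK3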
hERG rescue: hERG rescue from dofetilide block, primary screen, cell-based, CHO-hERG, FluxOR thallium flux, dofetilide IC70; Voltage-gated inwardly rectifying potassium channel KCNH2 (Homo sapiens), Q12809; activation (rescue from dofetilide block), less the hit threshold, % at 10 µM; AID 1511, 2009; dofetilide IC70 present; actives 0.51% (n = 310,000);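 active = activation above the mean of controls blocked by dofetilide plus 5 SD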;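 note: thallium influx through hERG after potassium depolarization seen as dye fluorescence rise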
KCNQ1 inh: inhibitors of human KCNQ1 channel, primary screen, cell-based, thallium flux, high-throughput | Potassium voltage-gated channel subfamily KQT member 1 (Homo sapiens), P51787 | CHO-K1 KCNQ1, FluxOR thallium flux fluorescence; hits give high values | B-score at 10 µM | actives 1.3% (n = 310,000);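 active = compounds whose thallium flux B-score, printed positive for inhibition, exceeds three library SD while starting fluorescence stays within three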;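 note: channel opened by potassium depolarization with thallium stimulus after 20 min compound exposure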
Target sequence (P51787 whole entry, looked up): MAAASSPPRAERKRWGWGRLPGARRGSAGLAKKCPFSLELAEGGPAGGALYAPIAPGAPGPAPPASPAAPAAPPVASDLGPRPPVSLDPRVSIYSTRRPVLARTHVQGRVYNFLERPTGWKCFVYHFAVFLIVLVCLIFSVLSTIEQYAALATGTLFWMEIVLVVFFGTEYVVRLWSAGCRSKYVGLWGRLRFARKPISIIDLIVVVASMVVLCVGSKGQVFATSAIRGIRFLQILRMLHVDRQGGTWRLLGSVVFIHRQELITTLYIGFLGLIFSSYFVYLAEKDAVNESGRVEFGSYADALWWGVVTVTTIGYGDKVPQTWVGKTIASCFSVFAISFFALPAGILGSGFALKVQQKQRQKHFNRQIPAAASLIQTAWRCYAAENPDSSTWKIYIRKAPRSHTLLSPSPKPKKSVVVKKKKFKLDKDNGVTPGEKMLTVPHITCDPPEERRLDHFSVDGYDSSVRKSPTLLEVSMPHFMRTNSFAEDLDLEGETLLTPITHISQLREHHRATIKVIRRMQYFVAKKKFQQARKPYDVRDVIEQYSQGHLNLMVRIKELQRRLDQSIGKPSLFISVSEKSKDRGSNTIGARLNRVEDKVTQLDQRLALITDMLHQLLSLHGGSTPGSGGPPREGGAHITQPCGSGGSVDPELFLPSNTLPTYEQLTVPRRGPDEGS
KCNQ1 act: potentiators or activators of KCNQ1 channel, primary screen, cell-based, thallium flux, high-throughput. Potassium voltage-gated channel subfamily KQT member 1 (Homo sapiens), P51787. CHO-K1 KCNQ1, thallium flux FluxOR fluorescence; hits give high values. B-score at 10 µM. actives 0.35% (n = 310,000). AID 2648, 2010;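 active = fluorescence ratio B-score, a plate-corrected score, at least three library SD, with initial intensity B-score within 5 SD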
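Schedule – 37 °C overnight plating, 90-min dark dye load, 20-min compound pretreatment · System – stable KCNQ1 CHO-K1 line · Probe or stimulus – thallium- and potassium-containing depolarizing buffer · Measured by – kinetic FluxOR fluorescence, 10 s baseline plus 110 s post-stimulus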
KCNQ1 inh valid: KCNQ1 potassium channel inhibitors, confirmation, cell-based, Tl flux, duplicate; shares compounds with KCNQ1 inh; KCNQ1 cell line, FluxOR thallium flux fluorescence; inhibition, % at 10 µM; actives 93% (n = 1,600);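 active = primary screen active, with duplicate mean exceeding buffer control mean plus 3 SD of buffer wells, cut at about 28% in these data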;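 note: 0% = buffer control ratio and 100% = XE991 inhibitor control ratio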
CHO Tl flux: thallium flux effects in parental CHO cells, counter-screen for KCNQ1 inhibitor project, cell-based, Tl flux | shares compounds with KCNQ1 inh | parental CHO-K1, FluxOR thallium flux fluorescence ratio; hits give low values; zero means no signal rise above baseline | fluorescence ratio (Tl flux) at 10 µM | actives 21% (n = 1,600) | AID 588366, 2011;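 active = mean of duplicate thallium-flux fluorescence ratios in parental host cells more than 5 SD below the buffer control mean, cut at about 0.38 in these data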;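 note: ratio is peak minus minimum fluorescence divided by baseline fluorescence; actives read low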
KCNQ1 APC inh: KCNQ1 channel inhibitors, confirmation, orthogonal assay, cell-based, automated electrophysiology; calls only at 10 µM; KCNQ1-CHO cells, automated patch clamp current; shares compounds with KCNQ1 inh; actives 20% (n = 490);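 active = KCNQ1 current drop exceeding 3 SD of negative control wells, seen in both duplicate runs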;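 note: steady state current during a 2 s step from -80 to +40 mV; negative values mean current inhibition and positive values mean potentiation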
KCNQ2 inh: KCNQ2 channel inhibition, selectivity assay for KCNQ1 inhibitor project, cell-based; KCNQ2 cells, FluxOR thallium flux fluorescence; actives 71% (n = 1,600); AID 651746, 2012; inhibition, % at 10 µM; shares compounds with KCNQ1 inh;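 active = mean percent inhibition of the KCNQ2 thallium signal more than 5 SD above the buffer-only control wells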;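 note: KCNQ2 expressed in CHO cells; 0% = buffer control wells and 100% = XE-991 inhibitor control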
KCNQ1 KCNE1 spec: KCNQ1/KCNE1 channel inhibition, selectivity assay for KCNQ1 inhibitor project, CHO-K1 cells, thallium flux, FluxOR | actives 77% (n = 1,600) | inhibition, % at 10 µM | FluxOR thallium flux fluorescence | shares compounds with KCNQ1 inh;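 active = mean percent inhibition of duplicate wells above the buffer-only control mean plus 3 SD of those controls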;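 note: 0% = buffer only wells and 100% = XE-991 inhibitor control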
KCNK9 inh conf: KCNK9 potassium channel inhibitors, confirmation, HEK293 cells, thallium flux, duplicate. shares compounds with KCNK9 inh. FluxOR thallium flux fluorescence. inhibition, % at 10 µM. actives 43% (n = 4,900);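 active = thallium signal inhibited by more than 5 SD of the compound-free buffer control wells, on both duplicate plates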;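 note: 0% = assay buffer control wells without compound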
Kir21 sel: mouse Kir2.1 channel inhibition, confirmation, selectivity assay for KCNK9 modulator project, cell-based, HEK293, thallium flux. shares compounds with KCNK9 inh. Kir2.1 cells, FluxOR thallium flux fluorescence. inhibition, % at 10 µM. actives 4% (n = 4,900). AID 492993, 2010;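 active = thallium signal drop more than 5 SD beyond the mean of the no-compound control wells, seen in both duplicate plates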;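 note: signal is fluorescence rise after thallium addition divided by baseline fluorescence; plate controls were assay buffer only for no effect and full block by chlorpromazine control for full effect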
KCNK9 uninduced: thallium flux in non-induced HEK293 cells, confirmation, counter-screen for KCNK9 inhibitor project, cell-based, second counter screen, non-induced KCNK9-HEK293; inhibition, % at 10 µM; actives 40% (n = 4,900); shares compounds with KCNK9 inh; FluxOR thallium flux;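 active = thallium signal drop beyond 5 SD of the untreated control mean, on both duplicate plates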;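 note: plate controls were buffer only IC0 wells for no effect and SID17386958 at its maximal inhibitory level for full effect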
Starred values were filed as active, the others as inactive; i = inactive; · = no result given; + = active, no number. Only some compounds are listed: those with a hit (about 3.7% of all), similar ones and a draw of the others.

SMILES	Kir21 block	KCNK9 inh	KCNK3 block	hERG rescue	KCNQ1 inh	KCNQ1 act	KCNQ1 inh valid	CHO Tl flux	KCNQ2 inh	KCNQ1 KCNE1 spec	KCNK9 inh conf	Kir21 sel	KCNK9 uninduced	others
CC(C)(C)c1ccc(-c2nc(NCc3cccnc3)c3ccccc3n2)cc1	1.46	-9.27*	i	-2.4	15*	i	152.5*	0.47	100.0%*	186.0%*	26.0%*	i	41.5%*	KCNQ1 APC inh=i
CN1/C(=C\C(=O)Nc2cccc(Cl)c2)C(C)(C)c2ccccc21	0.41	-8.22*	i	-13.7	9*	i	120.0*	0.388	125.3%*	169.0%*	45.0%*	i	33.5%*	KCNQ1 APC inh=i
CCC(CC)NC(=O)Nc1ccc(F)c(Cl)c1	-0.4	-8.58*	i	-12.2	9*	i	44.5*	0.546	i	62.5%*	44.0%*	i	i
CCc1ccccc1NCC(=O)Nc1ccc(Cl)c(C(F)(F)F)c1	0.22	i	i	-10.7	8*	i	50.0*	0.534	61.7%*	i	i	i	39.5%*
O=C(COc1ccccc1Cl)c1ccc2c(c1)CCCC2	1.52	i	i	-6.8	6*	i	94.0*	0.435	92.3%*	119.0%*	i	i	37.0%*	KCNQ1 APC inh=i
CC(=O)N1CCN(S(=O)(=O)c2cccc(C(=O)Nc3ccccc3N3CCCC3)c2)CC1	-0.25	i	i	-7.6	i	i	·	·	·	·	·	·	·
COc1c(N2C[C@@H]3CCCN[C@@H]3C2)c(F)cc2c(=O)c(C(=O)O)cn(C3CC3)c12	-0.08	i	i	·	·	·	·	·	·	·	·	·	·
O=C(O)COc1c(-c2ccco2)oc2ccccc2c1=O	-0.27	i	i	-6.8	i	i	·	·	·	·	·	·	·
Clc1ccccc1CSc1cc2c(nn1)-c1ccccc1CC2	0	-11.1*	i	-15.2	9*	i	81.5*	0.403	97.3%*	128.0%*	46.0%*	i	43.0%*
C=CCSc1nnc(C)c(/C=C/Nc2ccc(Cl)cc2)n1	-1.05	-10.6*	i	-11.7	8*	i	73.0*	0.335*	105.7%*	97.5%*	30.5%*	i	55.5%*
COc1ccc2c(c1)-c1c(sn(-c3ccc(OC)c(OC)c3)c1=S)C(C)(C)N2	1.67	i	i	-3.9	i	i	·	·	·	·	i	i	i
Cc1ccccc1OCCC(=O)N1CCN(S(=O)(=O)c2ccc(Br)cc2)CC1	·	·	i	·	·	·	·	·	·	·	·	·	·
COc1ccc(C2=NS(=O)(=O)N(C)C(C(=O)NCc3ccccn3)=C2)cc1OC	-1.75	i	i	-7.2	i	i	·	·	·	·	·	·	·
CCOc1ccc(OC(=O)NC(c2ccccc2)C(Cl)(Cl)Cl)cc1 (stereo not given)	0.19	i	i	-16.7	8*	i	111.0*	0.431	100.7%*	168.5%*	i	i	i
CCCN1C(=O)c2ccccc2NC1c1ccc(Cl)c(Cl)c1 (stereo not given)	-1.1	i	i	-4.8	i	i	·	·	·	·	·	·	·
O=C(NNc1c2ccccc2nc2ccccc12)c1cccc(O)c1	0.37	i	i	-4.1	i	i	·	·	·	·	·	·	·
O=S(=O)(c1ccc(Cl)s1)N1CCC(Cc2ccccc2)CC1	0.31	i	i	-12.6	6*	i	71.5*	0.431	113.7%*	56.0%*	i	i	i
O=C(COC(=O)CNC(=O)c1sc2ccccc2c1Cl)Nc1c(Cl)cc(Cl)cc1Cl	-0.9	i	i	1.2	i	i	·	·	·	·	·	·	·
O=C(Nc1ccc(Cl)cc1)Nc1ccccc1NS(=O)(=O)c1cccs1	-1.82	-10.4*	i	-6.5	7*	i	81.0*	0.556	66.0%*	i	32.0%*	i	i
Cc1ccc(C(=O)OCC(=O)c2c[nH]c3ccccc23)cc1	2.05	i	i	-4.6	i	i	·	·	·	·	·	·	·
O=C(CSCc1ccc([N+](=O)[O-])cc1)NC1CC1	-0.08	i	i	-5.3	i	i	·	·	·	·	·	·	·
Cc1ccc(CNC(=O)C2CCCN(S(=O)(=O)N3CC(C)CC(C)C3)C2)cc1 (stereo not given)	0	i	i	0.3	i	i	·	·	·	·	i	i	i
Clc1ccc(C(c2nnnn2CCc2ccccc2)N2CCSCC2)cc1 (stereo not given)	0.69	-14.1*	i	0.9	7*	i	116.0*	0.419	105.7%*	82.0%*	56.0%*	i	45.5%*	KCNQ1 APC inh=i
O=C(COc1ccc(F)cc1)NCCNC(=O)COc1ccc(F)cc1	·	·	i	·	·	·	·	·	·	·	·	·	·
CCOc1ccccc1NC(=O)NNC(=O)c1ccc2ccccc2c1	-0.31	i	i	-6.3	i	i	·	·	·	·	·	·	·
O=C(CSCc1ccc(Cl)cc1)Nc1ccc(S(=O)(=O)N2CCCCCC2)cc1	0.03	i	i	-8.5	i	i	·	·	·	·	i	i	i
